Laboratory results taken from ChEMBL document CHEMBL2407075, “Sulphonamido-quinoxalines: search for anticancer agent” (Eur J Med Chem, 2013).

Columns and labels:
Format in all cases: functional
[1] = system: HT-29; experiment: Growth inhibition of human HT-29 cells at 10 uM after 48 hrs by sulforhodamine B assay; conditions: HT-29, 48 h, read-out: GI
Outline: (§1)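 NCI-60 one-dose primary screen at a single 10 µM concentration. Cells in RPMI 1640 with 5% FBS, preincubated 24 h at 37 °C, 5% CO2. Drug exposure 48 h, then TCA fixation, SRB staining and absorbance at 515 nm. Percent growth calculated against time-zero and untreated control wells, then converted to percent growth inhibition.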

[2] = system: UACC-62; experiment: Growth inhibition of human UACC62 cells at 10 uM after 48 hrs by sulforhodamine B assay; conditions: UACC-62, 48 h, read-out: GI
Outline: (§2)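 Single-dose screen at 10 µM across the NCI 60 panel. Cells in RPMI 1640 with 5% FBS and 2 mM L-glutamine, plated at 5000–40,000/well and preincubated 24 h at 37 °C, 5% CO2. Drug in DMSO, 48 h exposure. Fixed with TCA, stained with SRB, A515 read. Percent growth is taken relative to untreated control, and inhibition is 100 minus growth.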

[3] = system: UO-31; experiment: Growth inhibition of human UO31 cells at 10 uM after 48 hrs by sulforhodamine B assay; conditions: UO-31, 48 h, read-out: GI; outline: as §2
[4] = system: OVCAR-5; experiment: Growth inhibition of human OVCAR5 cells at 10 uM after 48 hrs by sulforhodamine B assay; conditions: OVCAR-5, 48 h, read-out: GI; outline: as §2
[5] = system: CAKI-1; experiment: Growth inhibition of human CAKI-1 cells at 10 uM after 48 hrs by sulforhodamine B assay; conditions: CAKI-1, 48 h, read-out: GI
Outline: (§3)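 Single-dose NCI-60 prescreen at 10 µM for 48 h at 37 °C and 5% CO2, using cells grown in RPMI 1640 with 5% FBS and 2 mM glutamine. Protein was measured by SRB after TCA fixation: 10% final for adherent lines, 16% for suspension lines. Absorbance was read at 515 nm. Percent growth inhibition was obtained by subtracting percent growth from 100.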

[6] = system: A549; experiment: Growth inhibition of human A549/ATCC cells assessed as cell growth at 10^-7 M after 48 hrs by sulforhodamine B assay; conditions: A549, 48 h, read-out: Activity
Outline: (§4)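 Five-dose NCI-60 run (0.01, 0.1, 1, 10 and 100 µM, as 10-fold dilutions from a DMSO stock made at 400× the top final level). Cells were grown in RPMI 1640 with 5% FBS and 2 mM glutamine and plated for 24 h. They were then exposed for 48 h at 37 °C and 5% CO2. TCA fixation was followed by SRB staining with A515 read-out. Percent growth was taken relative to time-zero and control plates.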

[7] = system: OVCAR-8; experiment: Growth inhibition of human OVCAR8 cells at 10 uM after 48 hrs by sulforhodamine B assay; conditions: OVCAR-8, 48 h, read-out: GI; outline: as §2
[8] = system: HCT-116; experiment: Growth inhibition of human HCT116 cells at 10 uM after 48 hrs by sulforhodamine B assay; conditions: HCT-116, 48 h, read-out: GI; outline: as §1
[9] = system: NCI-H23; experiment: Growth inhibition of human NCI-H23 cells at 10 uM after 48 hrs by sulforhodamine B assay; conditions: NCI-H23, 48 h, read-out: GI; outline: as §2
[10] = system: LOX IMVI; experiment: Growth inhibition of human LOXIMVI cells at 10 uM after 48 hrs by sulforhodamine B assay; conditions: read-out: GI; outline: as §2
[11] = system: CAKI-1; experiment: Growth inhibition of human CAKI-1 cells assessed as cell growth at 10^-7 M after 48 hrs by sulforhodamine B assay; conditions: CAKI-1, 48 h, read-out: Activity; outline: as §4
[12] = system: SK-MEL-28; experiment: Growth inhibition of human SK-MEL-28 cells at 10 uM after 48 hrs by sulforhodamine B assay; conditions: SK-MEL-28, 48 h, read-out: GI; outline: as §2
[13] = system: DU-145; experiment: Growth inhibition of human DU145 cells at 10 uM after 48 hrs by sulforhodamine B assay; conditions: DU-145, 48 h, read-out: GI; outline: as §3
[14] = system: ACHN; experiment: Growth inhibition of human ACHN cells at 10 uM after 48 hrs by sulforhodamine B assay; conditions: read-out: GI; outline: as §3
[15] = system: NCI-H226; experiment: Growth inhibition of human NCI-H226 cells at 10 uM after 48 hrs by sulforhodamine B assay; conditions: NCI-H226, 48 h, read-out: GI; outline: as §2
[16] = system: SR; experiment: Growth inhibition of human SR cells at 10 uM after 48 hrs by sulforhodamine B assay; conditions: read-out: GI; outline: as §2
[17] = system: TK-10; experiment: Growth inhibition of human TK10 cells at 10 uM after 48 hrs by sulforhodamine B assay; conditions: TK-10, 48 h, read-out: GI; outline: as §2
[18] = system: SF-268; experiment: Growth inhibition of human SF268 cells at 10 uM after 48 hrs by sulforhodamine B assay; conditions: SF-268, 48 h, read-out: GI; outline: as §2
[19] = system: LOX IMVI; experiment: Growth inhibition of human LOXIMVI cells assessed as cell growth at 10^-4 M after 48 hrs by sulforhodamine B assay; conditions: read-out: Activity
[20] = system: PC-3; experiment: Growth inhibition of human PC3 cells at 10 uM after 48 hrs by sulforhodamine B assay; conditions: PC-3, 48 h, read-out: GI; outline: as §2
[21] = system: NCI-H460; experiment: Growth inhibition of human NCI-H460 cells at 10 uM after 48 hrs by sulforhodamine B assay; conditions: NCI-H460, 48 h, read-out: GI; outline: as §2
[22] = Growth inhibition of human NCI-ADR-RES cells at 10 uM after 48 hrs by sulforhodamine B assay; conditions: read-out: GI; outline: as §2
[23] = system: SNB-75; experiment: Growth inhibition of human SNB75 cells at 10 uM after 48 hrs by sulforhodamine B assay; conditions: SNB-75, 48 h, read-out: GI; outline: as §2
[24] = system: OVCAR-3; experiment: Growth inhibition of human OVCAR3 cells at 10 uM after 48 hrs by sulforhodamine B assay; conditions: OVCAR-3, 48 h, read-out: GI; outline: as §2
[25] = system: RPMI-8226; experiment: Growth inhibition of human RPMI8226 cells at 10 uM after 48 hrs by sulforhodamine B assay; conditions: RPMI-8226, 48 h, read-out: GI; outline: as §2
[26] = system: HCT-15; experiment: Growth inhibition of human HCT15 cells at 10 uM after 48 hrs by sulforhodamine B assay; conditions: HCT-15, 48 h, read-out: GI; outline: as §1
[27] = Growth inhibition of human Hs 578T cells at 10 uM after 48 hrs by sulforhodamine B assay; conditions: read-out: GI; outline: as §1
[28] = system: U-251; experiment: Growth inhibition of human U251 cells at 10 uM after 48 hrs by sulforhodamine B assay; conditions: U-251, 48 h, read-out: GI; outline: as §2
[29] = system: COLO 205; experiment: Growth inhibition of human COLO205 cells at 10 uM after 48 hrs by sulforhodamine B assay; conditions: COLO 205, 48 h, read-out: GI; outline: as §3

Structure (SMILES): O=S(=O)(Nc1ccc(Cl)cc1)c1ccc2nc(-c3ccccc3)c(-c3ccccc3)nc2c1
- inhibition of growth at 10 µM [1]: 70.4%
- inhibition of growth at 10 µM [2]: 30.6%
- inhibition of growth at 10 µM [3]: 29.2%
- inhibition of growth at 10 µM [4]: 18.3%
- inhibition of growth at 10 µM [5]: 33.9%
- growth at 0.1 µM [6]: 97%
- inhibition of growth at 10 µM [7]: 34.8%
- inhibition of growth at 10 µM [8]: 59.6%
- inhibition of growth at 10 µM [9]: 26.6%
- inhibition of growth at 10 µM [10]: 38.4%
- growth at 0.1 µM [11]: 88%
- inhibition of growth at 10 µM [12]: 14.6%
- inhibition of growth at 10 µM [13]: 24.4%
- inhibition of growth at 10 µM [14]: 23.9%
- inhibition of growth at 10 µM [15]: -2.45%
- inhibition of growth at 10 µM [16]: 88.1%
- inhibition of growth at 10 µM [17]: 2.84%
- inhibition of growth at 10 µM [18]: 14.1%
- growth at 100 µM [19]: 66%
- inhibition of growth at 10 µM [20]: 60%
- inhibition of growth at 10 µM [21]: 47.1%
- inhibition of growth at 10 µM [22]: 55.2%
- inhibition of growth at 10 µM [23]: 45.1%
- inhibition of growth at 10 µM [24]: 28.8%
- inhibition of growth at 10 µM [25]: 86%
- inhibition of growth at 10 µM [26]: 44.7%
- inhibition of growth at 10 µM [27]: 37.5%
- inhibition of growth at 10 µM [28]: 39.5%
- inhibition of growth at 10 µM [29]: 26.6%
